Laboratory results published in ChEMBL document CHEMBL4219033, “Anticancer activity profiling of parthenolide analogs generated via P450-mediated chemoenzymatic synthesis” (2018).

Experiments:
Format in all cases: functional
Jurkat [1] = assay: Cytotoxicity against human Jurkat cells assessed as cell viability at 2 uM after 24 hrs by MTT assay relative to control; conditions: read-out: Activity
In short: (§1)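 Suspension lines grown in α-MEM plus 10% FBS and penicillin-streptomycin, 37 °C, 5% CO2. Seeded at 30,000 cells/well in phenol-red-free α-MEM and rested 15 h. Exposed to 10 µM, or 2 µM in the lower-dose repeat, at 1% DMSO final for 24 h. 5 mg/ml MTT added directly for 3 h at 37 °C. Plates spun, formazan dissolved in DMSO, OD read at 550 nm. Viability relative to vehicle.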

JeKo-1 [2] = assay: Cytotoxicity against human JeKo1 cells assessed as cell viability at 2 uM after 24 hrs by MTT assay relative to control; conditions: JeKo-1, 24 h, read-out: Activity; in short: as §1
Jurkat [3] = assay: Cytotoxicity against human Jurkat cells assessed as cell viability at 10 uM after 24 hrs by MTT assay relative to control; conditions: read-out: Activity; in short: as §1
JeKo-1 [4] = assay: Cytotoxicity against human JeKo1 cells assessed as cell viability at 10 uM after 24 hrs by MTT assay relative to control; conditions: JeKo-1, 24 h, read-out: Activity; in short: as §1
HeLa = assay: Cytotoxicity against human HeLa cells assessed as cell viability at 10 uM after 24 hrs by MTT assay relative to control; conditions: read-out: Activity
In short: (§2)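 Adherent lines in DMEM plus 10% FBS and penicillin-streptomycin, 37 °C, 5% CO2, lifted with Accutase. Seeded at 500–10,000 cells/well and rested 15 h. Compounds from 10 mM DMSO stocks dosed at 10 µM final, 1% DMSO final, n = 5, for 24 h. Medium then swapped for 1 mg/ml MTT in phenol-red-free medium for 3 h at 37 °C. Formazan dissolved in DMSO, OD read at 550 nm. Viability normalised to 1% DMSO vehicle control.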

A549 = assay: Cytotoxicity against human A549 cells assessed as cell viability at 10 uM after 24 hrs by MTT assay relative to control; conditions: A549, 24 h, read-out: Activity; in short: as §2
HCT-116 = assay: Cytotoxicity against human HCT116 cells assessed as cell viability at 10 uM after 24 hrs by MTT assay relative to control; conditions: HCT-116, 24 h, read-out: Activity; in short: as §2
SJSA-1 = assay: Cytotoxicity against human SJSA1 cells assessed as cell viability at 10 uM after 24 hrs by MTT assay relative to control; conditions: SJSA-1, 24 h, read-out: Activity; in short: as §2
SK-N-MC = assay: Cytotoxicity against human SK-N-MC cells assessed as cell viability at 10 uM after 24 hrs by MTT assay relative to control; conditions: read-out: Activity; in short: as §2
PC-3 = assay: Cytotoxicity against human PC3 cells assessed as cell viability at 10 uM after 24 hrs by MTT assay relative to control; conditions: PC-3, 24 h, read-out: Activity; in short: as §2
MDA-MB-231 = assay: Cytotoxicity against human MDA-MB-231 cells assessed as cell viability at 10 uM after 24 hrs by MTT assay relative to control; conditions: MDA-MB-231, 24 h, read-out: Activity; in short: as §2
SK-MEL-2 = assay: Cytotoxicity against human SK-MEL-2 cells assessed as cell viability at 10 uM after 24 hrs by MTT assay relative to control; conditions: SK-MEL-2, 24 h, read-out: Activity; in short: as §2

Structure (SMILES)	viability at 2 µM (Jurkat [1]) [%]	viability at 2 µM (JeKo-1 [2]) [%]	viability at 10 µM (Jurkat [3]) [%]	viability at 10 µM (JeKo-1 [4]) [%]	viability at 10 µM (HeLa) [%]	viability at 10 µM (A549) [%]	viability at 10 µM (HCT-116) [%]	viability at 10 µM (SJSA-1) [%]	viability at 10 µM (SK-N-MC) [%]	viability at 10 µM (PC-3) [%]	viability at 10 µM (MDA-MB-231) [%]	viability at 10 µM (SK-MEL-2) [%]
C=C1C(=O)O[C@@H]2[C@H]3O[C@]3(C)CC/C=C(/C)[C@@H](OC(C(=O)OCc3ccccc3)c3ccccc3)C[C@@H]12 (stereo partly specified)	82	89.4	0.6	-1.3	79	69.8	63.7	103	84.1	91.9	101	66.3
C=C1C(=O)O[C@@H]2[C@H]3O[C@]3(C)CC/C=C(/COC(C(=O)OCc3ccccc3)c3ccccc3)CC[C@@H]12 (stereo partly specified)	87.8	98.7	1	0.8	79.2	81.5	45.8	101	97.8	85.2	88.1	80.7
C=C1C(=O)O[C@@H]2[C@H]3O[C@]3(C)CC/C=C(\C)[C@@H](OC(=O)c3ccc(C(F)(F)F)cc3)C[C@@H]12	78.9	93.6	93.2	23.3	68	90.4	40	58.2	67.4	47.6	69	88.1
C=C1C(=O)O[C@@H]2[C@H]3O[C@]3(C)CC/C=C(/C)[C@@H](OC(=O)c3ccc4ccccc4c3)C[C@@H]12	83.4	97	86.1	71.9	88.8	95.8	100	100	96.8	83.4	100	98.7
C=C1C(=O)O[C@@H]2[C@H]3O[C@]3(C)CC/C=C(/C)[C@@H](OC(=O)Nc3ccccc3)C[C@@H]12	89.8	92.2	2.9	2.6	69	84.5	55.3	96.6	91.9	88.4	100	69.4
C=C1C(=O)O[C@@H]2[C@H]3O[C@]3(C)CC/C=C(/C)[C@@H](OC(=O)c3cccs3)C[C@@H]12	94	98.1	15.4	12.9	87.5	102	29.4	98.3	98.2	93	97.6	94.7
C=C1C(=O)O[C@@H]2[C@H]3O[C@]3(C)CC/C=C(/C)[C@@H](OC(C(=O)OCC)c3ccccc3)C[C@@H]12 (stereo partly specified)	85.9	76.6	0	-2.9	77.5	60.7	46.2	100	100	78.9	90	72.5
C=C1C(=O)O[C@@H]2[C@H]3O[C@]3(C)CC/C=C(/COCc3ccc(C(F)(F)F)cc3)CC[C@@H]12	100	97.3	21.8	18.2	72.5	87.7	82.9	100	93.6	89.3	100	79.6
